Experimental data: ChEMBL document CHEMBL2146426, “Antitubercular nitrofuran isoxazolines with improved pharmacokinetic properties” (Bioorg Med Chem, 2012)
In brackets after ≈: the same amount, converted by molar mass.

What was measured:
[1] = Oral bioavailability in rat; type: ADME, organism-based; details: in vivo
[2] = Cmax in rat at 10 mg/kg, iv; type: ADME, organism-based; set-up: dose 10 mg/kg, route intravenous; details: in vivo
Procedure, shortened: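 Rats (n=5) given 10 mg/kg IV via femoral vein catheter. Vehicle was 2% ethanol/saline or 30% DMSO/30% propylene glycol/20% PEG 3000/20% saline, depending on compound. Serial plasma sampled 0–48 h and assayed by LC-MS/MS after acetonitrile precipitation. Cmax read by visual inspection of the concentration–time curve.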

[3] = AUC (0 to infinity) in rat at 10 mg/kg, iv; type: ADME, organism-based; set-up: time infinity, dose 10 mg/kg, route intravenous; details: plasma
Procedure, shortened: (§1)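 Rats, n=5, given 10 mg/kg IV via femoral vein catheter. Vehicle was 2% ethanol/saline or 30% DMSO/30% propylene glycol/20% PEG 3000/20% saline, depending on compound. Plasma sampled 0–48 h and urine collected in intervals to 48 h; both assayed by LC-MS/MS after acetonitrile precipitation. Non-compartmental analysis: CL = dose/AUC0-∞; fe = cumulative unchanged urinary amount/dose.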

Rattus norvegicus [4] = species on record: Rattus norvegicus; test: Half life in rat; type: ADME, organism-based; details: in vivo
Rattus norvegicus [5] = species on record: Rattus norvegicus; test: Clearance in rat; type: ADME, organism-based; details: in vivo
[6] = Volume of distribution in rat; type: ADME, organism-based; details: in vivo
Procedure, shortened: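 Plasma concentration–time data from rats (n=5) after IV 10 mg/kg or oral 100 mg/kg. Samples taken 0.25–48 h and measured by LC-MS/MS. Non-compartmental analysis; Vd calculated as AUMC0-∞ × dose divided by the square of AUC0-∞.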

[7] = Drug excretion in rat urine; type: ADME; details: read-out: Drug excretion
[8] = test system: Mycobacterium tuberculosis; test: Antitubercular activity against Mycobacterium tuberculosis after 7 to 14 days by microbroth dilution technique; type: functional
Procedure, shortened: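 M. tuberculosis: CLSI microbroth dilution using two-fold serial drug dilutions in broth. Inoculum about 10^6 CFU/mL; top final concentration 200 µg/mL. Incubated aerobically at 37°C for 7 or 14 days. MIC taken as the lowest concentration preventing visible growth by eye.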

[9] = Solubility of the compound at pH 7.4 after 18 hrs by UV spectrometry; type: physicochemical; details: buffer, pH 7.4, 18 h
Procedure, shortened: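 10 mM DMSO stocks diluted 100-fold in system solution buffer pH 7.4 and held 18 h at room temperature. Filtered, diluted 1:1 with isopropanol and measured by UV (230–500 nm). Compared against a 600-fold diluted reference in buffer/isopropanol. Triplicates.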

[10] = Half life in mouse liver microsomes; type: ADME, Microsome
Procedure, shortened: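 Mouse liver microsomes at 0.6381 mg/mL protein in 0.1 M potassium phosphate pH 7.4 with EDTA. Reaction started with NADPH regenerating system at 37°C; six time points including 0, triplicate wells. Quenched in cold acetonitrile with warfarin internal standard, analysed by LC–MS. Half-life from a first-order least-squares fit.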

[11] = Half life in human liver microsomes; type: ADME, Microsome
[12] = Apparent permeability of the compound from apical to basal side of human Caco2 cells at 50 umol/L after 2 hrs by UPLC/MS analysis; type: ADME, cell-based; details: Caco-2
Procedure, shortened: (§2)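 Caco-2 monolayers grown 7 days on Transwell inserts, washed with HBSS/HEPES pH 7.4. Compound at 50 µmol/L added apically or basolaterally, then 2 h at 37°C. Receiver side sampled and quantified by UPLC/MS. Papp = (dQ/dt)/(A×C0), triplicates.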

[13] = Apparent permeability of the compound from basal to apical side of human Caco2 cells at 50 umol/L after 2 hrs by UPLC/MS analysis; type: ADME, cell-based; details: Caco-2; procedure, shortened: as §2
[14] = Efflux ratio of apparent permeability from basal to apical side to apical to basal side of human Caco2 cells; details: Caco-2
[15] = Plasma protein binding in mouse at 10 uM after 4 hrs by LC/MS analysis; type: ADME, cell-free; details: read-out: PPB (converted)
Procedure, shortened: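 Compound at 10 µM (0.1% DMSO) in mouse or human plasma. Rapid equilibrium dialysis (MWCO 8K) against DPBS pH 7.4, 4 h at 37°C with orbital shaking. Both chambers matrix-matched, precipitated with acetonitrile containing warfarin internal standard, quantified by LC–MS. %Free = buffer/plasma × 100; %Bound = 100 − %Free.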

Staphylococcus aureus = test: Antibacterial activity against Staphylococcus aureus ATCC 29213 after overnight incubation by microbroth dilution technique; type: functional
Procedure, shortened: (§3)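 Two-fold serial broth dilutions per CLSI; inoculum about 10^5 CFU/mL; top final drug concentration 200 µg/mL; incubated aerobically overnight at 37°C. MIC read visually as the lowest concentration with no visible growth.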

Streptococcus pyogenes = test: Antibacterial activity against Streptococcus pyogenes ATCC 700294 after overnight incubation by microbroth dilution technique; type: functional; procedure, shortened: as §3
Streptococcus pneumoniae = test: Antibacterial activity against Streptococcus pneumoniae DAW27 after overnight incubation by microbroth dilution technique; type: functional; procedure, shortened: as §3
Enterococcus faecalis = test: Antibacterial activity against Enterococcus faecalis ATCC 3186 after overnight incubation by microbroth dilution technique; type: functional; procedure, shortened: as §3
Bacillus subtilis = test: Antibacterial activity against Bacillus subtilis ATCC 23857 after overnight incubation by microbroth dilution technique; type: functional
Procedure, shortened: (§4)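 Non-mycobacterial strains: two-fold serial dilutions in broth by CLSI microbroth dilution. Inoculum about 10^5 cfu/mL; top final drug concentration 200 µg/mL. Aerobic incubation at 37°C overnight. MIC read visually as the lowest concentration with no visible growth.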

Bacillus anthracis = test: Antibacterial activity against Bacillus anthracis Sterne 34F2 after overnight incubation by microbroth dilution technique; type: functional; procedure, shortened: as §4
Escherichia coli = test: Antibacterial activity against Escherichia coli K12 after overnight incubation by microbroth dilution technique; type: functional; details: K-12; procedure, shortened: as §4
[16] = Cmax in Sprague-Dawley rat at 10 mg/kg, iv; type: ADME, organism-based; set-up: dose 10 mg/kg, route intravenous; details: in vivo; procedure, shortened: as §1
[17] = AUC (0 to infinity) in Sprague-Dawley rat at 10 mg/kg, iv; type: ADME, organism-based; set-up: time infinity, dose 10 mg/kg, route intravenous; details: plasma; procedure, shortened: as §1
[18] = Half life in Sprague-Dawley rat at 10 mg/kg, iv; type: ADME, organism-based; set-up: dose 10 mg/kg, route intravenous; details: in vivo; procedure, shortened: as §1
[19] = Clearance in Sprague-Dawley rat at 10 mg/kg, iv; type: ADME, organism-based; set-up: dose 10 mg/kg, route intravenous; details: in vivo; procedure, shortened: as §1
[20] = Volume of distribution in Sprague-Dawley rat at 10 mg/kg, iv; type: ADME, organism-based; set-up: dose 10 mg/kg, route intravenous; details: in vivo; procedure, shortened: as §1
[21] = Drug excretion in Sprague-Dawley rat urine at 10 mg/kg, iv; type: ADME, organism-based; set-up: dose 10 mg/kg, route intravenous; details: read-out: Drug excretion; procedure, shortened: as §1
Rattus norvegicus [22] = test: Oral bioavailability in Sprague-Dawley rat at 100 mg/kg; type: ADME, organism-based; details: in vivo
Procedure, shortened: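 Fasted rats, n=5, dosed 100 mg/kg by oral gavage. Vehicle was 2% methanol, 60:40 PEG 3000/water or 10% vitamin E TPGS, depending on compound. Plasma sampled to 48 h and assayed by LC-MS/MS. F = (AUCoral×DoseIV)/(AUCIV×Doseoral), referenced to 10 mg/kg IV.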

Vero = test: Cytotoxicity against african green monkey Vero cells after 72 hrs by MTT assay; type: cell-based; details: Chlorocebus sabaeus
Procedure, shortened: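 Vero cells in DMEM with 10% FBS, seeded at ~10% confluency and left to adhere overnight. Two-fold serial dilutions applied for 72 h at 37°C, 5% CO2. MTT read-out at 570 nm after overnight solubilization.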

Rattus norvegicus [23] = test: Toxicity in Sprague-Dawley rat assessed as seizures at 10 mg/kg, iv; type: organism-based; set-up: dose 10 mg/kg, route intravenous; details: in vivo
Procedure, shortened: (§5)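 Observed during rat IV pharmacokinetic study (n=5). Single 10 mg/kg dose via femoral vein catheter, flushed with heparinized locking solution. Vehicle was 2% ethanol/saline or 30% DMSO/30% propylene glycol/20% PEG 3000/20% saline. Animals followed with serial blood sampling to 48 h.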

Rattus norvegicus [24] = test: Toxicity in Sprague-Dawley rat assessed as mortality at 10 mg/kg, iv; type: organism-based; set-up: dose 10 mg/kg, route intravenous; details: in vivo; procedure, shortened: as §5
Rattus norvegicus [25] = test: Toxicity in Sprague-Dawley rat assessed as mortality at 100 mg/kg, po; type: organism-based; set-up: dose 100 mg/kg, route oral; details: in vivo
Procedure, shortened: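 Observed during rat oral pharmacokinetic study (n=5). Overnight-fasted animals, water ad libitum, received 100 mg/kg by oral gavage. Vehicle was compound-dependent: 2% methanol (sonicated), 60:40 PEG 3000/water, or 10% vitamin E TPGS. Animals followed with sampling to 48 h.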

**Q.** Which bioavailability [1] does the source give for `CC1COc2c(N3CCN(C)CC3)c(F)cc3c(=O)c(C(=O)O)cn1c23` (stereo not drawn) [OFLOXACIN] here?
**A.** The bioavailability was 78%.

**Q.** And the Cmax [2]?
**A.** The Cmax was 10900 ng/mL.

**Q.** What about the AUC(0-inf) [3] of the same compound?
**A.** Its AUC(0-inf) is 6100 ng·h/mL.

**Q.** And the t1/2 (Rattus norvegicus [4])?
**A.** Its t1/2 is 90 min.

**Q.** What about the CL (Rattus norvegicus [5]) of the same compound?
**A.** Its CL is 14.3 mL/min/kg.

**Q.** What about the Vd [6] of the same compound?
**A.** Its Vd is 0.99 L/kg.

**Q.** What about the dose excreted [7] of the same compound?
**A.** The dose excreted was 46%.

**Q.** What does the source list for `O=[N+]([O-])c1ccc(C2=NOC(c3ccc(N4CCCCC4)cc3)C2)o1` (stereo not drawn)?
**A.** MIC [8]: 6 µg/mL (≈ 17.6 µM); solubility [9]: 1.1 µg/mL (≈ 3.22 µM); half-life [10]: 46.8 min; half-life [11]: 28.2 min; Papp A→B at 2 h, 50 µM [12]: 7.61 ×10⁻⁶ cm/s; Papp B→A at 2 h, 50 µM [13]: 10.3 ×10⁻⁶ cm/s; efflux ratio [14]: 1.35; fraction unbound at 4 h, 10 µM [15]: 0.012; MIC (Staphylococcus aureus): 12.5 µg/mL (≈ 36.6 µM); MIC (Streptococcus pyogenes): 100 µg/mL (≈ 293 µM); MIC (Streptococcus pneumoniae): 200 µg/mL (≈ 586 µM); MIC (Enterococcus faecalis): > 200 µg/mL; MIC (Bacillus subtilis): 50 µg/mL (≈ 146 µM); MIC (Bacillus anthracis): > 200 µg/mL; MIC (Escherichia coli): > 200 µg/mL; Cmax [16]: 2280 ng/mL; AUC(0-inf) [17]: 2750 ng·h/mL; half-life [18]: 167 min; clearance [19]: 62.8 mL/min/kg; Vd [20]: 10.9 L/kg; dose excreted [21]: 0%; F (Rattus norvegicus [22]): 29.4%; IC50 (Vero): 2.5 µg/mL (≈ 7.32 µM); Activity (Rattus norvegicus [23]): Non-toxic; Activity (Rattus norvegicus [24]): Non-toxic; Activity (Rattus norvegicus [25]): Non-toxic
